# NR2E3 ag-1: activates human photoreceptor nuclear receptor NR2E3 | Q9Y5X4 | GST-NR2E3/biotin-RetCOR TR-FRET, 1536-well | inhibition of corepressor binding, % at 4.78 µM | actives 0.12% (n = 320,000);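 active = percent inhibition above the cutoff of mean plus 3 SD of all tested compounds, set per screening campaign, cut at about 20% in these data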;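 also: 0% = DMSO wells and 100% = biotin wells as full block of FRET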
#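 Material: NR2E3–RetCOR corepressor complex / Incubation: Compound–protein incubation for 5 h at 4 °C / Dosing: compound at 4.8 µM, single dose / Detection: time-resolved FRET / Benchmarks: high control biotin, low control 0.6% DMSO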
# NR1D1 modulator: modulates human Rev-erb alpha binding to DNA; P20393; Rev-erbα–FITC-DNA binding, fluorescence polarization, 90 min; activity, % at 10 µM; actives 0.79% (n = 370,000);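 active = activity above about 14%, limit read from the data; passing the limit was not always enough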;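 also: 0% = DMSO wells with 35 nM protein and 100% = DMSO wells with 750 nM protein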
# Target sequence (P20393 whole entry, looked up): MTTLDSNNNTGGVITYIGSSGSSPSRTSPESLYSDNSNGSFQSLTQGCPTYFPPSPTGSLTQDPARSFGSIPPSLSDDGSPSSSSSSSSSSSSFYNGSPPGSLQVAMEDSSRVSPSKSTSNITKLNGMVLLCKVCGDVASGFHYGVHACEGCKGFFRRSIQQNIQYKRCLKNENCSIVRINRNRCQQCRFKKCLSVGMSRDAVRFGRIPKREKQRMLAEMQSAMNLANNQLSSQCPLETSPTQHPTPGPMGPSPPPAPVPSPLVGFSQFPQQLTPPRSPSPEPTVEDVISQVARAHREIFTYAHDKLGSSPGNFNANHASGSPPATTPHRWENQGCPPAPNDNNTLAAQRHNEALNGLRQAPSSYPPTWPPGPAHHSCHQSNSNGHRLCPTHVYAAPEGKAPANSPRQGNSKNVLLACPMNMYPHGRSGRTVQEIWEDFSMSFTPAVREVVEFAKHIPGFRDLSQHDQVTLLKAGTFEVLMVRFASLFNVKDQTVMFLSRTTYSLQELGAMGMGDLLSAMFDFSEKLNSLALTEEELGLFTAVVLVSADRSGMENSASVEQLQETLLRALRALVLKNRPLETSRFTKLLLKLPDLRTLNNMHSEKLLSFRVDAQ
# PG9 Ab binder: PG9 antibody binding by small molecule | TR-FRET gp120-PG9 antibody binding | inhibition, % at 6.7 µM | actives 0.43% (n = 360,000) | AID 624416; in the data active = inhibition above about 8.5%
# NR2E3 ag-2: activates human NR2E3 receptor; CHO-S Gal4-NCOR/VP16-NR2E3 two-hybrid, luciferase; inhibition of corepressor binding, % at 3.98 µM; actives 0.35% (n = 360,000); AID 602229;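 active = inhibition above the mean of all tested compounds plus 3 SD, cut at about 70% in these data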;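 also: 0% = DMSO with NR2E3 transfected cells and 100% = cells lacking NR2E3 construct; higher means lower luciferase signal from less NR2E3 corepressor binding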
# NR1D1 mod conf: confirmation of modulators of human Rev-erb alpha DNA binding; AID 1259319; shares compounds with NR1D1 modulator; Rev-erb alpha FITC-DNA binding, fluorescence polarization, 90 min; activation, % at 25 µM; actives 61% (n = 3,000);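 active = activation at or above a set limit, or at least 3 SD above the negative control mean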;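 also: 0% = 35 nM protein with DMSO and 100% = 750 nM protein high control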
# RORg counter: RORgamma DNA-binding activity, dose-response counter-screen; shares compounds with NR1D1 modulator; purified RORgamma protein-FITC-DNA binding, fluorescence polarization; IC50, µM; actives 8% (n = 910); AID 1259320;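 active = Compounds whose fitted half-maximal concentration for disrupting protein-DNA binding is below 10 micromolar; the record names Rev-erb in its text, so the target is in doubt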
# * marks the source's active call; other numbers are inactive results; i = inactive; / = no result given; ! = not active in a repeat. Rows were chosen to be rich in hits. Some 1.4% of all compounds tested hit in one or more screens of this group.
SMILES,NR2E3 ag-1,NR1D1 modulator,PG9 Ab binder,NR2E3 ag-2,NR1D1 mod conf,others
COC(=O)c1sc(NC(=O)COc2c(C)cccc2C)nc1C,0.5,3.2,0.3,2.5,/,
CCCCCCCCNS(=O)(=O)CC1NCc2ccccc21 (stereo unspecified),/,-3.5,/,/,/,
COc1cc2c(cc1O)CC[n+]1cc3c(OC)c(OC)ccc3cc1-2,-6.3,0.8,-10.6,-0.8,/,
Cc1cc(Nc2cccc(Cl)c2)nc(-c2ccccc2O)n1,-1.4,6.1,0.8,6.5,/,
CN1C(=O)c2cc(NC(=O)Nc3ccccc3F)ccc2OC[C@H]2O[C@@H](CC(=O)NCc3ccc(-c4ccccc4)cc3)CC[C@@H]21,/,106.5*,/,/,69.5*,RORg counter=>40
Cc1cc(=O)oc2cc(OCC3CC(c4ccc(Br)cc4)=NO3)ccc12 (stereo unspecified),0.8,55.2*,1.1,-12.3,46.4*,RORg counter=2.11*
CCC(C)(C)c1ccc(OCCCC[n+]2cccc(C)c2C)c(C(C)(C)CC)c1,-2.9,41.7*,-1.1,3.9,43.0*,
CCCCCCCCN1CCS(=O)(=O)N(Cc2ccc(C(F)(F)F)cc2)C(C(=O)OC)C1 (stereo unspecified),/,-10.0,/,/,/,
Cc1ccc(C)c(N2CCN(S(=O)(=O)c3ccc4c(c3)CC(C)N4C(=O)C3CC3)CC2)c1 (stereo unspecified),2.1,1.2,-0.3,-14.3,/,
CC1(C)CC(=O)C2=C(C1)NC(SCC(N)=O)=C(C#N)C21CCCCC1,2.0,1.8,-2.4,-8.2,/,
O=C(NCc1cccc(F)c1)c1cccc2c1C(=O)c1ccc(N3CCOCC3)cc1S2(=O)=O,/,117.6*,-2.5,-26.5,87.1*,RORg counter=>40
COCCCN1C(=O)[C@H](CC(=O)N2CCC(c3ccccc3)CC2)[C@]2(C(=O)OC)CCCCC=C12,/,-2.7,/,/,/,
CCCOc1cccc(-c2nnc(NC(=O)c3ccco3)s2)c1,3.4,23.1*,0.7,-41.7,5.1,
Cc1ccc(S(=O)(=O)N2CCOCC2)cc1C(=O)N(C)CCOc1ccc(Cl)cc1,0.0,-2.9,/,11.5,/,
COc1cc(/C=N/NC(=O)CC2(C)OCCO2)cc(Br)c1O,-1.3,71.2*,-8.8,-40.6,-4.5,
CCCCCCCCCCCCCCCC[n+]1ccccc1,/,24.7*!,-0.7,3.8,-3.5,
C=CCN(C)C(C#Cc1ccccc1)Cc1ccccc1 (stereo unspecified),/,-5.2,/,/,/,
COc1ccc(C(=O)n2cnc(N)n2)cc1,-2.6,-2.6,0.4,-6.2,/,
COCCCN1C(=O)[C@H](CC(=O)N2CCSCC2)[C@]2(C(=O)OC)CCCCC=C12,/,9.6,/,/,/,
COc1ccc(-c2ccc(C3C(C#N)=C(N)Oc4n[nH]c(C)c43)o2)cc1 (stereo unspecified),2.3,21.9*,-0.6,-19.9,19.3*,
O=[N+]([O-])c1ccc(N2CCCCC2)s1,-3.0,22.8*,-2.9,0.8,18.0*,
CCN(CC)c1ccc2cc(C(C)=O)c(=O)oc2c1,-3.1,36.4*,-4.7,5.0,9.3,
CCOc1ccccc1NC(=O)CSC1=C(C#N)C(c2ccco2)C(C(=O)Nc2nc3ccccc3s2)=C(C)N1 (stereo unspecified),1.1,66.1*,1.1,-26.2,54.3*,RORg counter=>40
Cc1ccccc1C1CCC2(CCC(=O)N2CC[C@@H](O)c2ccccc2)CC1 (stereo partly specified),/,6.8,/,/,/,
COc1ccc(O)c(/C=N/Nc2nc(C)cc(-c3ccccc3)n2)c1,-1.9,10.3,-1.2,-17.2,/,
SMILES,NR2E3 ag-1,NR1D1 modulator,PG9 Ab binder,NR2E3 ag-2,NR1D1 mod conf,others
CC(C)(C)c1ccc(C2/C(=C(\O)c3ccc4c(c3)OCCO4)C(=O)C(=O)N2CCCN2CCOCC2)cc1 (stereo unspecified),2.4,-5.2,0.9,-12.6,/,
O=C(Nc1ccnc(=O)[nH]1)c1sc2ccccc2c1Cl,-1.0,37.2*,2.5,-27.1,22.6*,
CC1NC(=O)c2cc3ccccc3cc2-n2c1nc1cc(Cl)ccc1c2=O (stereo unspecified),/,16.1*,-1.4,-10.8,-0.5,
O=C(COc1ccccc1O)Nc1ccccc1Cl,-0.8,-3.3,0.2,-50.4,/,
O=[N+]([O-])c1ccc(N2CCN(Cc3ccccc3)CC2)s1,-5.0,19.5,-1.7,-4.6,/,
Oc1c(N=NC(=S)Nc2ccccc2F)c2ccccc2n1Cc1ccccc1,0.9,2.5,-3.2,-23.3,/,
CCOCCCNC(=O)c1cc(-c2ccc(Br)s2)nc2ccccc12,-45.6,21.5*,-28.8,-19.2,-15.4,
CCCc1nc2sc3c(=O)n(N)cnc3c2c2c1CCCC2,3.7,37.2*,-2.7,1.7,15.3,
C[C@H]1[C@@H](OC(=O)Nc2ccc(Br)cc2)CC[C@@]23CCCN2C(=O)CCC[C@@H]13,/,-4.2,/,/,/,
O=C(Oc1cccc2ccccc12)c1ccccc1,/,1.6,-1.7,-0.8,/,
O=C(NCc1ccc(F)cc1)C1CCCN(c2nc3ccsc3c(=O)s2)C1 (stereo unspecified),-5.3,20.2*,1.4,-8.9,17.1,
COc1ccc2c(c1)cc(C(=O)N[C@@H](Cc1ccccc1)C(=O)N[C@@H](C)C(=O)O)n2C,1.2,28.4*,-1.4,-33.1,-6.3,
FC(F)(F)c1cc(-c2ccccc2)nc2nc(N3CCOCC3)sc12,3.5,24.5*,1.1,-6.4,8.5,
CCC[C@H]1[C@@H](NC(=O)c2ccc(OC)cc2)CC[C@@]23CCCN2C(=O)CCC[C@@H]13,/,-3.2,/,/,/,
O=S(=O)(c1ccccc1)c1cnn2c(C(F)(F)F)cc(-c3ccc(F)cc3)nc12,4.7,23.6*,-0.5,2.5,-7.5,
CC1C(=O)C(C)C(c2cc(Br)ccc2O)NC1c1cc(Br)ccc1O (stereo unspecified),/,1.0,-2.9,-15.5,/,
CCSC1=N/C(=C\C=C2/Oc3ccccc3N2CC)C(=O)S1,-2.6,49.8*,-3.4,-40.2,45.9*,RORg counter=>40
c1cc2cc(CNc3nc(NCC4CC4)nc4ccsc34)ccc2o1,/,2.1,-0.4,15.6,/,
COc1ccc(C(=O)N2C(=O)c3ccc(N)cc3C2=O)cc1,-4.9,23.2*,1.4,0.5,6.6,
Cc1cccc(C)c1OC(=O)CSc1nnc(-c2ccccc2O)o1,3.8,28.8*,5.5,16.1,26.4*,
O=C(CCCOc1ccc(Cl)cc1Cl)NNC(=O)c1ccc(NC(=O)c2ccccc2)cc1,-0.6,73.8*,1.6,5.6,99.0*,RORg counter=>40
C[C@@H]1[C@H](c2ccccc2)OC(O)([C@H](Cc2ccccc2)NC(=O)OC(C)(C)C)CN1C (stereo partly specified),/,1.4,/,/,/,
Cc1cccc(C)c1NC(=O)CN(C)C(=O)c1cccc(S(=O)(=O)N2CCN(c3ccc(F)cc3)CC2)c1,-0.5,-5.2,1.5,11.2,/,
COc1ccc2oc(C(=O)OCC(=O)/C(C#N)=C(\C)N)c(C)c2c1,0.6,19.5*,-0.3,4.2,13.6,
CCc1cc(-c2n[nH]c(C)c2-c2nc3ccccc3s2)c(O)cc1OCC(=O)NN,3.8,13.4*,1.2,2.6,3.9,
O=C(Nc1ccccc1)/C(=C\c1cccs1)NC(=O)c1ccccc1,5.0,0.9,-3.0,-1.8,/,
Cn1cc(C(=O)NCc2cccs2)c(=O)c2cc(S(=O)(=O)N3CCCC3)ccc21,-3.1,28.1*,-1.2,-18.2,24.6*,
CC(OC(=O)c1cc2sccc2n1C)C(=O)NCc1cccs1 (stereo unspecified),-0.9,-2.5,-0.8,7.2,/,
Cc1ccc(-n2c(SCC(=O)C(C)(C)C)nnc2-c2cccc(C)c2)cc1,/,-5.7,/,/,/,

# High-throughput results from PubChem BioAssay.
